We go through 2 compounds from ChEMBL document CHEMBL1132381, “Pyrrolidine-3-carboxylic acids as endothelin antagonists. 4. Side chain conformational restriction leads to ET(B) selectivity” (J Med Chem, 1999).

Data set [1] is filed under the species Rattus norvegicus. Description: Clearance role of ET-B evaluated in terms of increase in mean arterial pressure (MAP) in rats. It is filed as functional, Artery.
The target in data set [2] is T1, Endothelin-1 receptor (Homo sapiens, UniProt P25101).
T1 sequence (P25101 whole entry): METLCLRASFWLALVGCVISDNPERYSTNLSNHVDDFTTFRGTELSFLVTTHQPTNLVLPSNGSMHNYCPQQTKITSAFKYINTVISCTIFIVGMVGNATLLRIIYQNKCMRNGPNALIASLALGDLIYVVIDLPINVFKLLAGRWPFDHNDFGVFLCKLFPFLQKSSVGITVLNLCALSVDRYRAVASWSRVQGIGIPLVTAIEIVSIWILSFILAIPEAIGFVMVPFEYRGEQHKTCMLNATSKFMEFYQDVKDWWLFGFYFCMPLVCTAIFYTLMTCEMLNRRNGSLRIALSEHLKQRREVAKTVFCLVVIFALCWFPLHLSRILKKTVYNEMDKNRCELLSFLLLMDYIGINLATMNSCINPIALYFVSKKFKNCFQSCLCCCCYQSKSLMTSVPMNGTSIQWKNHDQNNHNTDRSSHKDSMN
The data set can be described thus: Binding affinity towards human Endothelin A receptor (hET -A).

In data set [3] the test system is CHO. The data set can be described thus: Antagonistic activity was measured by ET receptor mediated hydrolysis of inositol phosphates. It is filed as functional, cell-based. Conditions: Cricetulus griseus. The gist of the method: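 Inositol phosphate hydrolysis in human ETB-transfected CHO cells. Confluent cells labeled with 5 μCi/well [3H]myoinositol, then held 60 min at 37 °C in HEPES saline buffer with protease inhibitors and 10 mM LiCl. Compounds added, then 1 nM ET-1 challenge for 30 min at 37 °C. Total inositol phosphates measured; agonist activity assessed in the same run.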

A short description of data set [4]: Oral bioavailability in rat. Conditions: in vivo.
Data set [5] can be described thus: Compound was evaluated for the biological half-life when administered through intravenous route. Conditions: in vivo. It is filed as ADME, organism-based.
For data set [6], the species on record is Rattus norvegicus. Description: Clearance role of ET-B evaluated in terms of increase in circulating levels of ET-1 in rats. The data set is classed as functional.
The target in data set [7] is T2, Endothelin receptor type B (Homo sapiens, UniProt P24530).
T2 sequence (P24530 whole entry): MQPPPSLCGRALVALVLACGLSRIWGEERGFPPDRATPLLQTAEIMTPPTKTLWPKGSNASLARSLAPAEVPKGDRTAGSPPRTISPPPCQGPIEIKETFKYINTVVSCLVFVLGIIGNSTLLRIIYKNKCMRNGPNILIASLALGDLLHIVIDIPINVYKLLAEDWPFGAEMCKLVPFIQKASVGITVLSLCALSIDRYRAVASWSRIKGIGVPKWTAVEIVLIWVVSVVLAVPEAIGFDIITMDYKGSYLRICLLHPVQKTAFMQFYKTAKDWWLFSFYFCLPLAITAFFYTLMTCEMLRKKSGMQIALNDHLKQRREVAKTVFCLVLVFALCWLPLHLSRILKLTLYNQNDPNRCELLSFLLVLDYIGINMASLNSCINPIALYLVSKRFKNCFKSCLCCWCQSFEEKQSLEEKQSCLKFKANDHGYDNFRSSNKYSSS
Description: Binding affinity towards human Endothelin B receptor (hET -B).

Data set [8] is described as follows: Compound was evaluated for area under curve when administered through oral route to rat. Conditions: in vivo.
Data set [9] can be described thus: Oral bioavailability in rat. Conditions: in vivo. This is another data set of the same source.
Data set [10] is described as follows: Compound was evaluated for area under curve when administered through oral route in rat. The conditions noted are these: in vivo.

Regarding `CCCOc1ccc([C@H]2[C@H](C(=O)O)[C@@H](c3ccc4c(c3)OCO4)CN2CC(=O)Nc2c(CC)cccc2CC)cc1` (stereo in doubt; 38) [A-192621], the MAP in data set [1] was 150 mmHg. Besides, the figures for the half-inhibitory concentration (IC50) in [2], in [3] and in data set [7] were 8200 nM, 0.65 nM and 6.4 nM, respectively. Also, the bioavailability (usually dose-corrected exposure relative to a reference, in per cent) in data set [4] worked out at 35%. For the same compound, the half-life (in general, how long it takes for the measured level to halve) in data set [5] is 5 h. This compound also returned an ET-1 level in data set [6] of 19 pg/mL. In addition, in [8], the AUC – broadly, the area under the concentration-time curve, a measure of exposure – amounted to 2500 ng·h/mL.
Take `CCc1cccc(CC)c1NC(=O)CN1C[C@H](c2ccc3c(c2)OCO3)[C@@H](C(=O)O)[C@@H]1c1ccc(OC)cc1` (stereo in doubt; 36): the IC50 (in general, the concentration that inhibits the measured activity by half) in data set [2] stood at 89 nM; in data set [7], 0.27 nM. The same compound showed a half-life in [5] of 6.4 h. The bioavailability in [9] amounted to 49%. The compound also came in with an AUC in data set [10] of 3900 ng·h/mL.
